Laboratory results as given in ChEMBL document CHEMBL4354817, “4-(3-Aminoazetidin-1-yl)pyrimidin-2-amines as High-Affinity Non-imidazole Histamine H3 Receptor Agonists with in Vivo Central Nervous System Activity” (J Med Chem, 2019).
One block for each compound: values may come before it. Activity calls are given as the source filed them. The calls are words filed in the database; no cut-off is given here.

Columns and labels:
Histamine H3 receptor [1] = target: T1, Histamine H3 receptor (Homo sapiens, UniProt Q9Y5N1); experiment: Displacement of [3H]NAMH from human H3R expressed in HEK293T cells incubated for 2 hrs by microbeta scintillation counting analysis; assay type: cell-based
T1 sequence (Q9Y5N1 whole entry): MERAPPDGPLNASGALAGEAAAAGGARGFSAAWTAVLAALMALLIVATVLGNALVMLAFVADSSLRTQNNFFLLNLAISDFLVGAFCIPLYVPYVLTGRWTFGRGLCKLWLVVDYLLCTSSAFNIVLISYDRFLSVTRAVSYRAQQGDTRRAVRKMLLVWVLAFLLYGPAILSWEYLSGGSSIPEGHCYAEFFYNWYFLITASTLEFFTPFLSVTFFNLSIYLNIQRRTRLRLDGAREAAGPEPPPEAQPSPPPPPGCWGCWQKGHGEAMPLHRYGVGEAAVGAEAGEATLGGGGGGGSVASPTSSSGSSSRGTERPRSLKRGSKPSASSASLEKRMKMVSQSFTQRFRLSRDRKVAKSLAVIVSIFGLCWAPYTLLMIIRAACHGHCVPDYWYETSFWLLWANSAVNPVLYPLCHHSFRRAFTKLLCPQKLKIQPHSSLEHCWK
Method in brief: (§1)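 Homogenates of HEK293T cells transiently expressing hH3R or mH3R, harvested 48 h post-transfection, incubated with 2 nM [3H]NAMH and increasing unlabeled ligand in 50 mM Tris–HCl pH 7.4, 2 h at 25 °C. Rapid filtration over 0.5% PEI-coated GF/C filters, scintillation counting. One-site fit; IC50 converted to pKi by Cheng–Prusoff; three experiments in triplicate.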

Histamine H3 receptor [2] = target: T1, Histamine H3 receptor; experiment: Agonist activity at human H3R expressed on HEK293T cells assessed as inhibition of forskolin-induced CRE-driven luciferase activity co-incubated with forskolin for 6 hrs and measured after 30 mins by CRE-luciferase reporter gene assay; assay type: functional
Method in brief: (§2)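 HEK293T cells transiently transfected (PEI method) in suspension with receptor cDNA (1000 ng), CRE-luciferase (2500 ng) and empty pcDEF3; 50.000 cells/well on poly-L-lysine, grown 24 h. Stimulated with increasing ligand concentrations plus 1 μM forskolin, 37 °C, 5% CO2, 6 h. Luciferase reagent (ATP, D-luciferin) added, luminescence read after 30 min at 37 °C. Nonlinear regression; α relative to histamine; three experiments in triplicate.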

Histamine H3 receptor [3] = target: T1, Histamine H3 receptor; experiment: Intrinsic activity at human H3R expressed on HEK293T cells assessed as activation of forskolin-induced CRE-driven luciferase activity co-incubated with forskolin for 6 hrs and measured after 30 mins by CRE-luciferase reporter gene assay relative to histamine; assay type: functional; method in brief: as §2
Histamine H3 receptor [4] = target: T1, Histamine H3 receptor; experiment: Agonist activity at human H3R expressed on HEK293T cells by [35S]GTPgammaS binding assay; assay type: functional
Method in brief: (§3)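 [35S]GTPγS accumulation measured on homogenates of HEK293T cells transiently expressing hH3R, with increasing ligand concentrations; α expressed relative to histamine. At least three experiments in triplicate.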

Histamine H3 receptor [5] = target: T1, Histamine H3 receptor; experiment: Intrisic activity at human H3R expressed on HEK293T cells by [35S]GTPgammaS binding assay relative to histamine; assay type: functional; method in brief: as §3
Histamine H4 receptor [6] = target: T2, Histamine H4 receptor (Homo sapiens, UniProt Q9H3N8); experiment: Agonist activity at human H4R expressed on HEK293T cells assessed as inhibition of forskolin-induced CRE-driven luciferase activity co-incubated with forskolin for 6 hrs and measured after 30 mins by CRE-luciferase reporter gene assay; assay type: functional; method in brief: as §2
Histamine H4 receptor [7] = target: T2, Histamine H4 receptor; experiment: Intrinsic activity at human H4R expressed on HEK293T cells assessed as activation of forskolin-induced CRE-driven luciferase activity co-incubated with forskolin for 6 hrs and measured after 30 mins by CRE-luciferase reporter gene assay relative to histamine; assay type: functional; method in brief: as §2
[8] = target: Histamine H2 receptor (Homo sapiens) (UniProt P25021); experiment: Agonist activity at human H2R expressed on HEK293T cells assessed as inhibition of forskolin-induced CRE-driven luciferase activity up to 10 uM pre-incubated with forskolin for 6 hrs and measured after 30 mins by luciferase reporter gene assay; assay type: functional
Histamine H2 receptor (Homo sapiens), sequence (P25021 whole entry): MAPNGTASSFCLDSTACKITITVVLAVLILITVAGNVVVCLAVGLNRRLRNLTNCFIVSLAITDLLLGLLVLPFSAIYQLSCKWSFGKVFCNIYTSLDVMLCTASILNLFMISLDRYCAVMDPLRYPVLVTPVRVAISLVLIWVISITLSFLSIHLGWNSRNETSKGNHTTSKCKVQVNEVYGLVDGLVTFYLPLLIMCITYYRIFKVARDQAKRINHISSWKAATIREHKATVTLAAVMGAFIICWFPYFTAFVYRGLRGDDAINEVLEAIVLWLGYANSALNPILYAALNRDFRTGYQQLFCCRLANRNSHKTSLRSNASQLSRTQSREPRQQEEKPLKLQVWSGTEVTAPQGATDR
Method in brief: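 HEK293T cells transfected in suspension with H2R cDNA (2500 ng), CRE-luciferase (2500 ng) and empty pcDEF3; 50.000 cells/well, grown 24 h before ligand stimulation. Luminescence read 30 min after luciferase reagent (ATP, D-luciferin) at 37 °C. Dose–response curves fitted by nonlinear regression.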

[9] = target: Histamine H3 receptor (Mus musculus) (UniProt P58406); experiment: Intrinsic activity at mouse H3R expressed on HEK293T cells assessed as activation of forskolin-induced CRE-luciferase reporter gene activity co-incubated with forskolin for 6 hrs and measured after 30 mins by luciferase reporter gene assay; assay type: functional; method in brief: as §2
Histamine H3 receptor (Mus musculus), sequence (P58406 whole entry): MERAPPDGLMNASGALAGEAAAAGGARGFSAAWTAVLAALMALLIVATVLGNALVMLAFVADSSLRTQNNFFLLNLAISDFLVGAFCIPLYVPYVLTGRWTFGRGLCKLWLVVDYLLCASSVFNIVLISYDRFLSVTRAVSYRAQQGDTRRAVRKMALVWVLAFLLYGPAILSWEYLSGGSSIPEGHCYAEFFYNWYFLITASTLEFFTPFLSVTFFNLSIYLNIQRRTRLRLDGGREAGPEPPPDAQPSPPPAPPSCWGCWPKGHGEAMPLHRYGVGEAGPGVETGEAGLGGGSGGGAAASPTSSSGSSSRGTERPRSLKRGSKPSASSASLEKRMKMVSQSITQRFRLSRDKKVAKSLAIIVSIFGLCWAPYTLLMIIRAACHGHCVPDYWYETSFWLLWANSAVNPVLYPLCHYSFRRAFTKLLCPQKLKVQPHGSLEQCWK

Histamine H3 receptor [10] = target: T3, Histamine H3 receptor (Mus musculus, UniProt P58406); experiment: Displacement of [3H]NAMH from mouse H3R expressed in HEK293T cells incubated for 2 hrs by microbeta scintillation counting analysis; assay type: cell-based; method in brief: as §1
T3 sequence (P58406 whole entry): as above

Histamine H4 receptor [11] = target: T4, Histamine H4 receptor (Mus musculus, UniProt Q91ZY2); experiment: Displacement of [3H]histamine from mouse H4R expressed in HEK293T cells incubated for 2 hrs by microbeta scintillation counting analysis; assay type: cell-based
T4 sequence (Q91ZY2 whole entry): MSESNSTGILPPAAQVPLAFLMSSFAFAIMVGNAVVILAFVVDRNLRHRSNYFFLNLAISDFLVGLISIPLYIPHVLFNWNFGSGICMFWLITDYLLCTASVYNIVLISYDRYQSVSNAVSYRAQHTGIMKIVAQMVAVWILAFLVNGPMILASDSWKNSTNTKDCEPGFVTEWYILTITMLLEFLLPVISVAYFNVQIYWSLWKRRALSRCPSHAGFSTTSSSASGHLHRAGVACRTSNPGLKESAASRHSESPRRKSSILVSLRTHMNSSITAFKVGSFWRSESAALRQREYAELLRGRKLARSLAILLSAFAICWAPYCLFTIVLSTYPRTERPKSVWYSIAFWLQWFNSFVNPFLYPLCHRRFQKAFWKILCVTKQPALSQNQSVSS
Method in brief: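 mH4R-expressing HEK293T homogenates incubated with 30 nM [3H]histamine and increasing unlabeled ligand in 50 mM Tris–HCl pH 7.4, 2 h at 25 °C. Filtered over 0.5% PEI-coated GF/C filters; bound radioactivity counted. One-site fit, Cheng–Prusoff conversion to pKi.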

Histamine H3 receptor [12] = target: T3, Histamine H3 receptor; experiment: Agonist activity at mouse H3R expressed on HEK293T cells assessed as inhibition of forskolin-induced CRE-driven luciferase activity co-incubated with forskolin for 6 hrs and measured after 30 mins by luciferase reporter gene assay; assay type: functional; method in brief: as §2
Histamine H4 receptor [13] = target: T4, Histamine H4 receptor; experiment: Agonist activity at mouse H4R expressed on HEK293T cells assessed as inhibition of forskolin-induced CRE-driven luciferase activity co-incubated with forskolin for 6 hrs and measured after 30 mins by luciferase reporter gene assay; assay type: functional; method in brief: as §2
[14] = target: T5, Histamine H4 receptor (Mus musculus) (UniProt Q91ZY2); experiment: Intrinsic activity at mouse H4R expressed on HEK293T cells assessed as activation of forskolin-induced CRE-luciferase reporter gene activity co-incubated with forskolin for 6 hrs and measured after 30 mins by luciferase reporter gene assay; assay type: functional; method in brief: as §2
T5 sequence (whole entry): T4 sequence (Q91ZY2 whole entry)

[15] = Half life in rat liver microsomes at 50 uM measured up to 45 mins by UPLC/MS analysis; assay type: ADME, Microsome; conditions: 0.75 h
[16] = Intrinsic clearance in rat liver microsomes at 50 uM measured up to 45 mins by UPLC/MS analysis; assay type: ADME, Microsome; conditions: read-out: CLH
[17] = Half life in mouse liver microsomes at 50 uM measured up to 45 mins by UPLC/MS analysis; assay type: ADME, Microsome
[18] = Intrinsic clearance in mouse liver microsomes at 50 uM measured up to 45 mins by UPLC/MS analysis; assay type: ADME, Microsome; conditions: read-out: CLH
Cytochrome P450 3A4 = Cytochrome P450 3A4 (Homo sapiens, UniProt P08684); experiment: Inhibition of human CYP3A4 expressed in baculovirus infected insect cells using beetle D-luciferin as substrate preincubated for 30 mins followed by NADPH addition and measured after 30 mins by CYP450-Glo assay; assay type: ADME
Cytochrome P450 3A4, sequence (P08684 whole entry): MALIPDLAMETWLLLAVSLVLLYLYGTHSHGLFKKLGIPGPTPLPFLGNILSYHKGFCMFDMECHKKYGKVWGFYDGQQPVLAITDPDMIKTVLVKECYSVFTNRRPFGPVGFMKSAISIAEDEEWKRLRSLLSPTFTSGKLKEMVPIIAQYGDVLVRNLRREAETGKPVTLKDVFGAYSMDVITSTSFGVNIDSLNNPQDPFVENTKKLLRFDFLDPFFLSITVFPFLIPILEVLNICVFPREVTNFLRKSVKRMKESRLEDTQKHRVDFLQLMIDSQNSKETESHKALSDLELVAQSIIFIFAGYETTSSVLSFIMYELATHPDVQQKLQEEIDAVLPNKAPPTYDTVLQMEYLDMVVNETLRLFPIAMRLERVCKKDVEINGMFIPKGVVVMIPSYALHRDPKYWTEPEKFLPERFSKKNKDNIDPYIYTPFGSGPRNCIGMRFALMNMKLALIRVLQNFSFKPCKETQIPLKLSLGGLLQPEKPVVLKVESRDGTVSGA

Cytochrome P450 2D6 = Cytochrome P450 2D6 (Homo sapiens, UniProt P10635); experiment: Inhibition of human CYP2D6 expressed in baculovirus infected insect cells using beetle D-luciferin as substrate preincubated for 30 mins followed by NADPH addition and measured after 30 mins by CYP450-Glo assay; assay type: ADME
Cytochrome P450 2D6, sequence (P10635 whole entry): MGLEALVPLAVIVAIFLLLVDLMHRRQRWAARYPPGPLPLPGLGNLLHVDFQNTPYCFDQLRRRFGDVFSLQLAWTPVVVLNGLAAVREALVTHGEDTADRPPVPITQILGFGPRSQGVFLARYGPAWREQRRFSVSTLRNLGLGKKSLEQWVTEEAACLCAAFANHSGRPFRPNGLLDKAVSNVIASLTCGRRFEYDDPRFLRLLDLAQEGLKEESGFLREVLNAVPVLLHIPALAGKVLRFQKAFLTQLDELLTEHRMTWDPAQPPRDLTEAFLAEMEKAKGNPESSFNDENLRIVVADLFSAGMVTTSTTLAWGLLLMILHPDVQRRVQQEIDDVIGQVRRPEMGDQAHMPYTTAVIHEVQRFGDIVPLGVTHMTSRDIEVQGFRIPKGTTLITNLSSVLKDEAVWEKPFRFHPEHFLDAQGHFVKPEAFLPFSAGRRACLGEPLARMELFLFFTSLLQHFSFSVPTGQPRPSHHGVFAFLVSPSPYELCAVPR

Cytochrome P450 2C9 = Cytochrome P450 2C9 (Homo sapiens, UniProt P11712); experiment: Inhibition of human CYP2C9 expressed in baculovirus infected insect cells using beetle D-luciferin as substrate preincubated for 30 mins followed by NADPH addition and measured after 30 mins by CYP450-Glo assay; assay type: ADME
Cytochrome P450 2C9, sequence (P11712 whole entry): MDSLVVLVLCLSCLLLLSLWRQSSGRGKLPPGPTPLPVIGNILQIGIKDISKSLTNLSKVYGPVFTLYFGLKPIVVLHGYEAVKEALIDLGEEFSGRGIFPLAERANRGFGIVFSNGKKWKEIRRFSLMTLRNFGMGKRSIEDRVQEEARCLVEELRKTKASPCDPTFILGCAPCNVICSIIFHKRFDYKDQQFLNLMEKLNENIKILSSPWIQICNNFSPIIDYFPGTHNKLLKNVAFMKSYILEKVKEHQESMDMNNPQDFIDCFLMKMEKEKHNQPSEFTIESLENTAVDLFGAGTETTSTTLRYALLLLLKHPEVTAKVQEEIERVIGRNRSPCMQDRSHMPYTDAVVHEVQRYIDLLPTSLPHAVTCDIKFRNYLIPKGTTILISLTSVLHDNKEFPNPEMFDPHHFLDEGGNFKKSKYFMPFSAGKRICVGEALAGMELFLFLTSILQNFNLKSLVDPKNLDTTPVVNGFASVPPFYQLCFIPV

Mus musculus [19] = experiment: Effect on social recognition in C57Bl6 mouse assessed as change in time spent in exploring cage at 5 mg/kg, ip administered 30 mins prior to training trial; assay type: ADME, organism-based; conditions: in vivo, 0.5 h
Method in brief: (§4)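 Male C57Bl6 mice, 8–9 weeks. Session 1: 10 min arena habituation with two empty wire cups. 24 h later, 10 min with juvenile (4–5 weeks) under one cup; 1 h later, 10 min test with familiar plus novel juvenile. 5 mg/kg or vehicle i.p. 30 min before second session. Blind video scoring of exploration; sociability and discrimination indices; 10–11 mice/group.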

Mus musculus [20] = experiment: Effect on social recognition in C57Bl6 mouse assessed as change in behavior at 5 mg/kg, ip administered 30 mins prior to training trial; assay type: ADME, organism-based; conditions: in vivo, 0.5 h; method in brief: as §4
Mus musculus [21] = experiment: Effect on social recognition in C57Bl6 mouse assessed as change in time spent with familiar juvenile at 5 mg/kg, ip administered 30 mins prior to training trial; assay type: ADME, organism-based; conditions: in vivo, 0.5 h; method in brief: as §4
Mus musculus [22] = experiment: Effect on social recognition in C57Bl6 mouse assessed as change in time spent with novel juvenile at 5 mg/kg, ip administered 30 mins prior to training trial; assay type: ADME, organism-based; conditions: in vivo, 0.5 h; method in brief: as §4
Histamine H4 receptor [23] = target: T2, Histamine H4 receptor; experiment: Displacement of [3H]histamine from human H4R expressed in HEK293T cells incubated for 2 hrs by microbeta scintillation counting analysis

Compound: CCc1cc(N2CC(N(C)C)C2)nc(N)n1
Ki (Histamine H3 receptor [1]): 251 nM | EC50 (Histamine H3 receptor [2]): 63.1 nM | Intrinsic activity (Histamine H3 receptor [3]): 0.8

Compound: CCNC1CN(c2cc(C(C)C)nc(N)n2)C1
Ki (Histamine H3 receptor [1]): 100 nM | EC50 (Histamine H3 receptor [2]): 158 nM | Intrinsic activity (Histamine H3 receptor [3]): 0.3

Compound: Cc1cc(N2CC(N(C)C)C2)nc(N)n1
Ki (Histamine H3 receptor [1]): 316 nM | EC50 (Histamine H3 receptor [2]): 39.8 nM | Intrinsic activity (Histamine H3 receptor [3]): 0.9

Compound: CC(C)c1cc(N2CC(N(C)C)C2)nc(N)n1
Ki (Histamine H3 receptor [1]): 126 nM | EC50 (Histamine H3 receptor [2]): 100 nM | Intrinsic activity (Histamine H3 receptor [3]): 0.4

Compound: CCNC1CN(c2cc(CC)nc(N)n2)C1
Ki (Histamine H3 receptor [1]): 126 nM | EC50 (Histamine H3 receptor [2]): 31.6 nM | Intrinsic activity (Histamine H3 receptor [3]): 0.9

Compound: CCc1cc(N2CC(N)C2)nc(N)n1
Ki (Histamine H3 receptor [1]): 79.4 nM | EC50 (Histamine H3 receptor [2]): 31.6 nM | Intrinsic activity (Histamine H3 receptor [3]): 0.9

The remaining compounds from weak to strong by Ki (Histamine H3 receptor [1]), led by results:

Ki (Histamine H3 receptor [1]): 79.4 nM | EC50 (Histamine H3 receptor [2]): 12.6 nM | Intrinsic activity (Histamine H3 receptor [3]): 1
Compound: CCNC1CN(c2cc(C)nc(N)n2)C1

Ki (Histamine H3 receptor [1]): 50.1 nM | EC50 (Histamine H3 receptor [2]): 25.1 nM | Intrinsic activity (Histamine H3 receptor [3]): 0.8
Compound: CCc1cc(N2CC(NC)C2)nc(N)n1

Ki (Histamine H3 receptor [1]): 50.1 nM | EC50 (Histamine H3 receptor [2]): 15.8 nM | Intrinsic activity (Histamine H3 receptor [3]): 0.9
Compound: Cc1cc(N2CC(N)C2)nc(N)n1

Ki (Histamine H3 receptor [1]): 39.8 nM | EC50 (Histamine H3 receptor [2]): 7.94 nM | Intrinsic activity (Histamine H3 receptor [3]): 1.3
Compound: Nc1nccc(N2CC(N3CCCC3)C2)n1

Ki (Histamine H3 receptor [1]): 15.8 nM | EC50 (Histamine H3 receptor [2]): 5.01 nM | Intrinsic activity (Histamine H3 receptor [3]): 1.1
Compound: Nc1nccc(N2CC(N)C2)n1

Ki (Histamine H3 receptor [1]): 3.16 nM | EC50 (Histamine H3 receptor [2]): 0.316 nM | Intrinsic activity (Histamine H3 receptor [3]): 1.2 | EC50 (Histamine H3 receptor [4]): 3.98 nM | Intrinsic activity (Histamine H3 receptor [5]): 0.5 | EC50 (Histamine H4 receptor [6]): 3.16 nM | Intrinsic activity (Histamine H4 receptor [7]): 1.1 | Activity [8]: inactive | Intrinsic activity [9]: 1.2 | Ki (Histamine H3 receptor [10]): 1 nM | Ki (Histamine H4 receptor [11]): 15.8 nM | EC50 (Histamine H3 receptor [12]): 0.1 nM | EC50 (Histamine H4 receptor [13]): 1 nM | Intrinsic activity [14]: 1.1 | t1/2 [15]: 3.98 h | CLint scaled at 50 µM [16]: 7.9 mL/min/kg | half-life at 50 µM [17]: 2.18 h | CLint scaled at 50 µM [18]: 20.7 mL/min/kg | IC50 (Cytochrome P450 3A4): > 25000 nM | IC50 (Cytochrome P450 2D6): > 25000 nM | IC50 (Cytochrome P450 2C9): > 25000 nM | Ki (Histamine H4 receptor [23]): 7.94 nM
Compound: CCCNC1CN(c2ccnc(N)n2)C1.O.O=C(O)/C=C/C(=O)O
Activity (Mus musculus [19]): Non-Toxic | Activity (Mus musculus [20]): Non-Toxic | Activity (Mus musculus [21]): Non-Toxic | Activity (Mus musculus [22]): Non-Toxic
